Measured values published in ChEMBL document CHEMBL1145456, “Antitumor agents 253. Design, synthesis, and antitumor evaluation of novel 9-substituted phenanthrene-based tylophorine derivatives as potential anticancer agents” (J Med Chem, 2007).
Active and inactive are the calls of the source. The rule behind the calls is not given here.

Tests used:
Format in all cases: functional, cell-based
A549 = experiment: Cytotoxicity against human A549 cells by SRB microtiter plate assay
Method in brief: (§1)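 Cells were cultured at 37 °C, 5% CO₂, in RPMI-1640 with 25 mM HEPES, 2% bicarbonate, 10% FBS and kanamycin. Compounds were added from DMSO stocks, final DMSO ≤1% (v/v). IC₅₀ was interpolated from dose-response data. Each test was run in triplicate in independent experiments.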

KB = experiment: Cytotoxicity against human KB cells by SRB microtiter plate assay
Method in brief: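 KB cells grown at 37 °C, 5% CO₂, humidified, in RPMI-1640 with 25 mM HEPES, 2% (w/v) sodium bicarbonate, 10% FBS and 100 µg/mL kanamycin. Compounds were added from DMSO stocks, with final DMSO at or below 1% (v/v). IC₅₀ was interpolated from dose-response data. Each test was run in triplicate, and independent tests were repeated.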

DU-145 = experiment: Cytotoxicity against human DU145 cells by SRB microtiter plate assay; method in brief: as §1
ZR-75-1 = experiment: Cytotoxicity against human ZR751cells by SRB microtiter plate assay; method in brief: as §1
[1] = Cytotoxicity against multidrug resistant human KB-Vin cells by SRB microtiter plate assay; method in brief: as §1

Structure (SMILES): COc1ccc2c(CN3CCC(CO)CC3)cc3cc4c(cc3c2c1)OCO4
- IC50 (A549; Homo sapiens, A549): 80 nM
- IC50 (KB; kb): 240 nM
- IC50 (DU-145; du-145): 30 nM
- IC50 (ZR-75-1; zr-75-1): 30 nM
- IC50 [1]: 90 nM

Structure (SMILES): COc1ccc2c(CN3CCN(c4ccc(O)cc4)CC3)cc3cc4c(cc3c2c1)OCO4
- IC50 (A549; Homo sapiens, A549): 220 nM
- IC50 (KB; Homo sapiens, KB): 130 nM
- IC50 (DU-145; Homo sapiens, DU-145): 150 nM
- IC50 (ZR-75-1; Homo sapiens, ZR-75-1): 180 nM
- IC50 ([1]; Homo sapiens, KBVIN): 340 nM

Structure (SMILES): COc1ccc2c(CNCCCCC(=O)O)cc3cc4c(cc3c2c1)OCO4
- IC50 (A549; Homo sapiens, A549): 1300 nM

Structure (SMILES): COc1ccc2c(CN3CCC(CCO)CC3)cc3cc4c(cc3c2c1)OCO4
- IC50 (A549; a549): 90 nM
- IC50 (KB; kb): 200 nM
- IC50 (DU-145; Homo sapiens, DU-145): 100 nM
- IC50 (ZR-75-1; Homo sapiens, ZR-75-1): 20 nM
- IC50 [1]: 200 nM

Structure (SMILES): COc1ccc2c(CN3CCC[C@@H]3CO)cc3cc4c(cc3c2c1)OCO4
- IC50 (A549; Homo sapiens, A549): 1100 nM

Structure (SMILES): CC[C@H]1CN2CCc3cc(OC)c(OC)cc3[C@@H]2C[C@@H]1C[C@H]1NCCc2cc(OC)c(OC)cc21 [EMETINE]
- IC50 (A549; Homo sapiens, A549): 40 nM
- IC50 (KB; Homo sapiens, KB): 40 nM
- IC50 (DU-145; Homo sapiens, DU-145): 60 nM
- IC50 (ZR-75-1; Homo sapiens, ZR-75-1): 100 nM
- IC50 ([1]; Homo sapiens, KBVIN): > 2000 nM

Structure (SMILES): O=C(O)[C@@H]1CCCCN1Cc1cc2cc3c(cc2c2cc(OCc4ccccc4)ccc12)OCO3
- IC50 (A549; Homo sapiens, A549): 3200 nM

Structure (SMILES): COc1ccc2c(CN3CCN(c4ccc(Cl)cc4)CC3)cc3cc4c(cc3c2c1)OCO4
- IC50 (A549; Homo sapiens, A549): 65200 nM

Structure (SMILES): COc1ccc2c(CN3CCCC[C@H]3CO)cc3cc4c(cc3c2c1)OCO4
- IC50 (A549; Homo sapiens, A549): 160 nM
- IC50 (KB; Homo sapiens, KB): 120 nM
- IC50 (DU-145; du-145): 210 nM
- IC50 (ZR-75-1; Homo sapiens, ZR-75-1): 100 nM
- IC50 ([1]; Homo sapiens, KBVIN): 160 nM

Structure (SMILES): COc1ccc2c(CN3CCC[C@H]3C(=O)O)cc3cc4c(cc3c2c1)OCO4
- IC50 (A549; Homo sapiens, A549): 2100 nM

Structure (SMILES): COc1ccc2c(CNCCCCCCCCCCCO)cc3cc4c(cc3c2c1)OCO4
- IC50 (A549; Homo sapiens, A549): 2600 nM

Structure (SMILES): COc1ccc2c(CN3CCN(c4ccccc4Cl)CC3)cc3cc4c(cc3c2c1)OCO4
- Activity (A549): inactive

Structure (SMILES): COc1ccc2c(CNCCCCCC(=O)O)cc3cc4c(cc3c2c1)OCO4
- IC50 (A549; Homo sapiens, A549): 800 nM
- IC50 (KB; Homo sapiens, KB): 330 nM
- IC50 (DU-145; Homo sapiens, DU-145): 670 nM
- IC50 (ZR-75-1; Homo sapiens, ZR-75-1): 540 nM
- IC50 ([1]; Homo sapiens, KBVIN): 830 nM

Structure (SMILES): COc1ccc2c(CNCCCCCCO)cc3cc4c(cc3c2c1)OCO4
- IC50 (KB; Homo sapiens, KB): 230 nM
- IC50 (DU-145; du-145): 70 nM
- IC50 (ZR-75-1; Homo sapiens, ZR-75-1): 80 nM
- IC50 [1]: 160 nM

Structure (SMILES): COc1ccc2c(CN3CCC[C@@H]3C(=O)O)cc3cc4c(cc3c2c1)OCO4
- IC50 (A549; Homo sapiens, A549): 5200 nM

Structure (SMILES): COc1ccc2c(CNCCCCCCCCCCC(=O)O)cc3cc4c(cc3c2c1)OCO4
- IC50 (A549; Homo sapiens, A549): 3200 nM

Structure (SMILES): COc1ccc2c(CN3CCC[C@H]3CO)cc3cc4c(cc3c2c1)OCO4
- IC50 (A549; Homo sapiens, A549): 700 nM
